In ChEMBL document CHEMBL1156810, “Synthesis and structure-activity relationships of azamacrocyclic C-X-C chemokine receptor 4 antagonists: analogues containing a single azamacrocyclic ring are potent inhibitors of T-cell tropic (X4) HIV-1 replication” (J Med Chem, 2010):
pEC50: −log10 of the molar value.

system: Human immunodeficiency virus 1; test: Antiviral activity against HIV1 3B infected in human MT4 cells assessed as inhibition of virus replication after 4 days by MTT assay; type: functional, organism-based; details: Human immunodeficiency virus 1, 3B, MT4, 96 h

Compound	pEC50
c1ccc(CNCc2ccc(CN3CCNCCCCCCc4cccc(n4)C3)cc2)nc1	5.34

system: not listed separately; test: Therapeutic index, ratio of CC50 for human MT4 cells to EC50 for HIV1 3B; type: cell-based; details: not given
Method in brief: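 Selectivity index calculated as CC50 divided by EC50. Both come from parallel 5-day MTT viability assays in MT-4 cells, mock-infected or infected with HIV-1 IIIB at MOI 0.01.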

Compound	selectivity ratio
c1ccc(CNCc2ccc(CN3CCCNCCNCCCNCC3)cc2)nc1	> 12000

system: Human immunodeficiency virus 1; test: Antiviral activity against HIV1 3B infected in human MT4 cells assessed as inhibition of virus replication after 5 days by MTT assay; details: Human immunodeficiency virus 1, 3B, MT4, 120 h

Compound	pEC50
c1ccc(CNCc2ccc(CC3CCNCCc4cccc(n4)CCNCC3)cc2)nc1	6.66
c1ccc(CNCc2ccc(CC3CCNCCCCCCCNCC3)cc2)nc1	5.66
c1cc(CNCc2ccc(CN3CCCNCCNCCCNCC3)cc2)ccn1	5.00
O=C1CN(Cc2ccc(CNCc3ccccn3)cc2)CCc2cccc(n2)CCCCCN1	3.90
c1cncc(CNCc2ccc(CN3CCCNCCNCCCNCC3)cc2)c1	5.07
c1ccc(CNCc2ccc(CC3CCNCCCOCCCNCC3)cc2)nc1	6.37
c1ccc(CNCc2ccc(CN3CCNCCc4cncc(c4)CCNCC3)cc2)nc1	6.98
c1ccc(CNCc2ccc(CN3CCNCCCOCCCNCC3)cc2)nc1	8.40
c1ccc(CNCc2ccc(CN3CCNCCCSCCCNCC3)cc2)nc1	7.89
CN(Cc1ccc(CN2CCCNCCNCCCNCC2)cc1)Cc1ccccn1	6.38
c1ccc(CNCc2ccc(CN3CCNCCCCCc4cccc(n4)CC3)cc2)nc1	5.90
Cc1cnc(CNCc2ccc(CN3CCCNCCNCCCNCC3)cc2)cn1	5.72
c1ccc(CNCc2ccc(CN3CCNCCc4cccc(c4)CCNCC3)cc2)nc1	7.40
c1ccc(CNCc2ccc(CN3CCCCCCCNCCNCC3)cc2)nc1	4.95
c1ccc(CNCc2ccc(CN3CCNCCc4cccc(n4)CCNCC3)cc2)nc1	9.00
c1ccc(CNCc2ccc(CN3CCCNCCNCCCNCC3)cc2)nc1	8.05
FC1CCCNCCN(Cc2ccc(CNCc3ccccn3)cc2)CCNCCC1	5.91
c1ccc(CNCc2ccc(CN3CCNCCCCCCCNCC3)cc2)nc1	7.37
c1ccc(CCNCc2ccc(CN3CCCNCCNCCCNCC3)cc2)nc1	4.31
[O-][S+]1CCCNCCN(Cc2ccc(CNCc3ccccn3)cc2)CCNCCC1	6.31
O=S1(=O)CCCNCCN(Cc2ccc(CNCc3ccccn3)cc2)CCNCCC1	4.93
FC1(F)CCCNCCN(Cc2ccc(CNCc3ccccn3)cc2)CCNCCC1	6.04
Nc1ccc(CNCc2ccc(CN3CCCNCCNCCCNCC3)cc2)cc1	6.14
c1ccc(CNCc2ccc(CN3CCCNCCNCCCNCC3)cc2)cc1	6.31
Nc1ccccc1CNCc1ccc(CN2CCCNCCNCCCNCC2)cc1	5.74
c1cc(CN2CCCNCCNCCCNCC2)ccc1CN1CCCNCCNCCCNCC1 [PLERIXAFOR]	8.40
c1ccc(CNCc2ccc(CN3CCNCCNCCc4cccc(n4)CC3)cc2)nc1	7.20
c1ccc(CNCc2ccc(CN3CCNCCNCCc4cccc(c4)CC3)cc2)nc1	4.85
